This note sets out measurements from ChEMBL document CHEMBL4308828, “Fragment Based Optimization of Metabotropic Glutamate Receptor 2 (mGluR2) Positive Allosteric Modulators in the Absence of Structural Information” (J Med Chem, 2018).

The nature of data set [1]: Intrinsic clearance in NMRI mouse liver microsomes at 2.5 uM. The format is ADME, Microsome. In a few lines:
(§1)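 Liver microsomes (0.5 mg/mL) of human, Wistar rat or NMRI mouse; compound 2.5 μM initial, incubated for various times. Intrinsic clearance (mL/min·g liver) taken as rate of compound consumption under first-order conditions, Clint = Vmax/KM or V/S when S ≪ KM.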

The nature of data set [2]: Intrinsic clearance in Wistar rat liver microsomes at 2.5 uM. In kind it is ADME, Microsome. In a few lines: as §1
A general note: Liver microsomes are a subcellular fraction often used to study metabolism.

Data set [3] can be described thus: Intrinsic clearance in human liver microsomes at 2.5 uM. In kind it is ADME, Microsome. Put shortly:
as §1

Data set [4] addresses Metabotropic glutamate receptor 2 (Homo sapiens, UniProt Q14416). Kind of data set: Positive allosteric modulation of human mGluR2 expressed in human Chem1 cells assessed as increase in glutamate-induced intracellular calcium influx preincubated for 30 mins followed by glutamate addition by calcium-5 dye based fluorometric assay. In kind it is functional, cell-based. In a few lines:
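Chem-1 cells stably expressing human mGlu2, 30000 cells/well, overnight at 37 °C. Loaded with Calcium 5 dye (30 min, 37 °C) in buffer with GPT/pyruvate, washed, then compound or vehicle 30 min at 37 °C. Glutamate at EC5-EC20 added after 20 s baseline; fluorescence 485/525 nm read 40 s. ΔF/F from multiple wells; sigmoid fits give EC50, three independent experiments. Final DMSO 1%.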
Background: A change in cytosolic calcium serves as a functional read-out for many receptors and channels.

The EC50 is the concentration at which the effect is half-maximal.

Metabotropic glutamate receptor 2, sequence (Q14416 whole entry): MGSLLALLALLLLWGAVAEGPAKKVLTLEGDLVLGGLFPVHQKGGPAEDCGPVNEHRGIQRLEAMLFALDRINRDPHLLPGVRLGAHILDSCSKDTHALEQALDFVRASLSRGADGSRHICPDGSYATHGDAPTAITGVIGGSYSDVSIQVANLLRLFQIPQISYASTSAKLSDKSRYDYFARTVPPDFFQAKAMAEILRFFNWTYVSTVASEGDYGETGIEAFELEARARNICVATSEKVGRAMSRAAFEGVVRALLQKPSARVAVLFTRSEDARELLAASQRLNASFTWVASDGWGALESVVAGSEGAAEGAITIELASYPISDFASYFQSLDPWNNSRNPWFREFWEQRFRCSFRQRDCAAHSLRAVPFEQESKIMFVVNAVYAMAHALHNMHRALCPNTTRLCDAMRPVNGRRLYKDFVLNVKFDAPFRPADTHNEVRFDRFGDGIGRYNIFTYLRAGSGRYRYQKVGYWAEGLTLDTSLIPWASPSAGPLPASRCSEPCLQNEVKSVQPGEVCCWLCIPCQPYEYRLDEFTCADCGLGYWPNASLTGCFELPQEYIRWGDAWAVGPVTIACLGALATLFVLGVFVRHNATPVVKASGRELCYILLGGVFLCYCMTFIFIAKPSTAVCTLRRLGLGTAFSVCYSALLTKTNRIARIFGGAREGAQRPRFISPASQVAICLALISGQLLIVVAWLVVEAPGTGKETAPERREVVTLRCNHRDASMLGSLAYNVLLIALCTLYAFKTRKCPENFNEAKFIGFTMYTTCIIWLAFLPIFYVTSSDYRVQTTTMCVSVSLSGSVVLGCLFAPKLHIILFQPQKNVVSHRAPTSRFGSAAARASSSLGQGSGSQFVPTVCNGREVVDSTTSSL

Take `Fc1ccc(Cn2nnc3c(Br)cccc32)cc1`: the results for the Intrinsic clearance in data set [1], in data set [2] and in data set [3] were 1 mL/min/g, 1 mL/min/g and 1.2 mL/min/g, respectively. Besides, the EC50 in data set [4] worked out at 15 nM.
As to `Fc1cc(C(F)(F)F)ccc1-c1ccc(Cn2nnc3ccccc32)cc1`, the figures for the Intrinsic clearance in data set [1], in data set [2] and in data set [3] were 1.2 mL/min/g, 0.4 mL/min/g and 0.1 mL/min/g, respectively. Moreover, the EC50 in data set [4] was 29 nM.
For `Clc1ccc(-c2ccc(Cn3nnc4ccccc43)cn2)cc1`, in that order: 3.8 mL/min/g, 1 mL/min/g, 0.2 mL/min/g and 70 nM.
As for `N#Cc1cccc2c1nnn2Cc1ccc(-c2ccc(Cl)cc2F)nc1`, the Intrinsic clearance came to 1.6 mL/min/g in data set [1], 0.1 mL/min/g in data set [2] and 0.05 mL/min/g in data set [3]. The EC50 in data set [4] turned out to be 33 nM.
For `Fc1cc(Cl)ccc1-c1ccc(Cn2nnc3c(F)cccc32)cn1`, in that order: 2.2 mL/min/g, 0.6 mL/min/g, 0.1 mL/min/g and 27 nM.
The like results for `FC(F)(F)c1cc(Br)c2nnn(CC3CC3)c2c1` were, in that order, 7.7 mL/min/g, 0.2 mL/min/g, 0.1 mL/min/g and 140 nM.
For `Brc1cccc2c1nnn2CC1CCCCC1`, the Intrinsic clearance in data set [1] turned out to be 15.3 mL/min/g; in data set [2] it was 16.2 mL/min/g; in data set [3], 11.9 mL/min/g. In data set [4], the EC50 is 10 nM.
As for `c1ccc(-c2ccc(Cn3nnc4ccccc43)cc2)cc1`, the Intrinsic clearance was determined as 11.4 mL/min/g in data set [1], 12.6 mL/min/g in data set [2] and 7.9 mL/min/g in data set [3]. Besides, the EC50 in data set [4] was 155 nM.
Regarding `Clc1cccc2c1nnn2CC1CC1`, the results for the Intrinsic clearance in data set [1], in data set [2] and in data set [3] were 5.7 mL/min/g, 0.5 mL/min/g and 4.2 mL/min/g, respectively. In addition, the EC50 in data set [4] was determined as 90 nM.
In the case of `COc1cc(Br)c2nnn(CC3CC3)c2c1`, the EC50 in data set [4] came out at 730 nM.
Regarding `COc1cccc2c1nnn2CC1CC1`, the Intrinsic clearance in data set [1] is 8.3 mL/min/g; in data set [2], 0.8 mL/min/g; in data set [3], 1.8 mL/min/g. Moreover, in data set [4], the EC50 came to 400 nM.
In the case of `CCCn1nnc2c(Br)cccc21`, the Intrinsic clearance in data set [1] turned out to be 7.7 mL/min/g; in data set [2], 0.8 mL/min/g; in data set [3], 4.7 mL/min/g. For the same molecule, the EC50 in data set [4] amounted to 270 nM.
Take `Fc1cc(Cl)ccc1-c1ccc(Cn2nnc3c(C(F)(F)F)cccc32)cn1`: the Intrinsic clearance in data set [1] worked out at 0.1 mL/min/g; in data set [2], 0.2 mL/min/g; in data set [3], 0.04 mL/min/g. In addition, the EC50 in data set [4] worked out at 13 nM.
With `Clc1ccc(Cn2nnc3c(Br)cccc32)cn1`, the EC50 in data set [4] was determined as 290 nM.
Take `Fc1ccc(-c2ccc(Cn3nnc4ccccc43)cc2)c(Cl)c1`: the results for the Intrinsic clearance in data set [1], in data set [2] and in data set [3] were 1.5 mL/min/g, 2.6 mL/min/g and 0.7 mL/min/g, respectively. Also, the EC50 in data set [4] came to 118 nM.
For `Fc1cc(Br)c2nnn(CC3CC3)c2c1`, in that order: 5.7 mL/min/g, 0.5 mL/min/g, 0.4 mL/min/g and 70 nM.
For the molecule `N#Cc1cccc2c1nnn2CC1CC1`, in data set [4], the EC50 worked out at 620 nM.
On to `Fc1cc(Cl)ccc1-c1ccc(Cn2nnc3ccccc32)cc1`, for which the Intrinsic clearance came to 1.1 mL/min/g in data set [1], 1.3 mL/min/g in data set [2] and 0.4 mL/min/g in data set [3]. Also, in data set [4], the EC50 turned out to be 28 nM.
For the molecule `Fc1ccc2nnn(Cc3ccc(-c4ccc(Cl)cc4F)nc3)c2c1`, the Intrinsic clearance in data set [1] was determined as 2.2 mL/min/g; in data set [2], 1 mL/min/g; in data set [3], 0.1 mL/min/g. For the same molecule, the EC50 in data set [4] stood at 86 nM.
Consider `Clc1ccc(-c2ccc(Cn3nnc4ccccc43)cc2)c(Cl)c1`, for which the values for the Intrinsic clearance in data set [1], in data set [2] and in data set [3] were 1.3 mL/min/g, 1.4 mL/min/g and 0.6 mL/min/g, respectively. Moreover, the EC50 in data set [4] was 79 nM.
For `Brc1cccc2c1nnn2CC1CCC1`, in that order: 11.4 mL/min/g, 12 mL/min/g, 8.7 mL/min/g and 20 nM.
As to `Fc1ccccc1Cn1nnc2c(Br)cccc21`, the Intrinsic clearance is 1.7 mL/min/g in data set [1], 1.8 mL/min/g in data set [2] and 0.2 mL/min/g in data set [3]. For the same molecule, the EC50 in data set [4] was determined as 64 nM.
For the molecule `Fc1cccc2c1nnn2CC1CC1`, the EC50 in data set [4] turned out to be 1070 nM.
`Fc1ccc2c(c1)nnn2Cc1ccc(-c2ccc(Cl)cc2F)nc1`: the Intrinsic clearance in data set [1] worked out at 0.7 mL/min/g; in data set [2], 0.5 mL/min/g; in data set [3], 0.1 mL/min/g. Also, the EC50 in data set [4] came out at 68 nM.
For `Clc1ccc(Cn2nnc3c(Br)cccc32)cc1`, in that order: 2 mL/min/g, 2.2 mL/min/g, 0.6 mL/min/g and 17 nM.
Regarding `Fc1cc(Cn2nnc3c(Br)cccc32)ccc1Cl`, the results for the Intrinsic clearance in data set [1], in data set [2] and in data set [3] were 2.2 mL/min/g, 3.1 mL/min/g and 0.4 mL/min/g, respectively. In data set [4], the EC50 came to 18 nM.
Regarding `Fc1cc(Cl)ccc1Cn1nnc2c(Br)cccc21`, the Intrinsic clearance in data set [1] was 1.3 mL/min/g; in data set [2] it was 3.8 mL/min/g; in data set [3], 0.5 mL/min/g. The EC50 in data set [4] turned out to be 23 nM.
The like results for `Fc1ccc(-c2ccc(Cn3nnc4ccccc43)cc2)c(F)c1` were, in that order, 2.3 mL/min/g, 6.4 mL/min/g, 0.9 mL/min/g and 71 nM.
For `Brc1cccc2c1nnn2Cc1ccccc1`, in that order: 2.3 mL/min/g, 2 mL/min/g, 4.7 mL/min/g and 80 nM.
The like results for `Clc1cc(Br)c2nnn(CC3CC3)c2c1` were, in that order, 11.4 mL/min/g, 1.1 mL/min/g, 0.5 mL/min/g and 60 nM.
For the molecule `Fc1ccc(Cn2nnc3c(Br)cccc32)c(Cl)c1`, the results for the Intrinsic clearance in data set [1], in data set [2] and in data set [3] were 3 mL/min/g, 3.5 mL/min/g and 1.8 mL/min/g, respectively. Further, the EC50 in data set [4] worked out at 190 nM.
In the case of `Fc1cccc(Cn2nnc3c(Br)cccc32)c1`, the Intrinsic clearance in data set [1] was found to be 1.3 mL/min/g; in data set [2], 1.6 mL/min/g; in data set [3] it was 1.8 mL/min/g. For the same molecule, the concentration giving a half-maximal response (EC50) in data set [4] was 18 nM.
Regarding `Brc1cc(Br)c2nnn(CC3CC3)c2c1`, the Intrinsic clearance was found to be 15.3 mL/min/g in data set [1], 2.3 mL/min/g in data set [2] and 0.6 mL/min/g in data set [3]. In addition, the EC50 in data set [4] was 50 nM.
On to `Fc1cc(Cl)ccc1-c1ccc(Cn2nnc3ccccc32)nc1`, for which the Intrinsic clearance in data set [1] was 1.6 mL/min/g; in data set [2], 2.3 mL/min/g; in data set [3] it was 0.8 mL/min/g. In addition, in data set [4], the EC50 was 141 nM.
`Fc1ccccc1-c1ccc(Cn2nnc3ccccc32)cn1`: the EC50 in data set [4] was determined as 600 nM.
As for `Brc1cccc2c1nnn2CC1CCCC1`, the Intrinsic clearance stood at 11.4 mL/min/g in data set [1], 14.6 mL/min/g in data set [2] and 7.9 mL/min/g in data set [3]. Besides, the EC50 in data set [4] worked out at 30 nM.
As for `CCn1nnc2c(Br)cccc21`, in data set [4], the EC50 came out at 2240 nM.
In the case of `FC(F)(F)c1ccc(-c2ccc(Cn3nnc4ccccc43)cc2)c(Cl)c1`, the Intrinsic clearance in data set [1] turned out to be 0.4 mL/min/g; in data set [2] it was 0.5 mL/min/g; in data set [3] it was 0 mL/min/g. Further, the EC50 in data set [4] was determined as 37 nM.
In the case of `c1ccc(Cn2nnc3ccccc32)cc1`, the results for the Intrinsic clearance in data set [1], in data set [2] and in data set [3] were 1 mL/min/g, 1.2 mL/min/g and 7.9 mL/min/g, respectively. In addition, the EC50 in data set [4] came to 3000 nM.
In the case of `Brc1ccc(Cn2nnc3c(Br)cccc32)cn1`, the EC50 in data set [4] is 210 nM.
`Brc1ccc(Cn2nnc3c(Br)cccc32)cc1`: the values for the Intrinsic clearance in data set [1], in data set [2] and in data set [3] were 2.6 mL/min/g, 2.2 mL/min/g and 0.4 mL/min/g, respectively. In addition, the EC50 in data set [4] was found to be 14 nM.
The like results for `CC(C)Cn1nnc2c(Br)cccc21` were, in that order, 3.5 mL/min/g, 4 mL/min/g, 4.2 mL/min/g and 140 nM.
For `CCCCn1nnc2c(Br)cccc21`, in that order: 8.3 mL/min/g, 4.4 mL/min/g, 9.5 mL/min/g and 60 nM.
For `Cn1nnc2c(Br)cccc21`, the EC50 in data set [4] is more than 5000 nM.
